In ChEMBL document CHEMBL2331524, “Potent proteasome inhibitors derived from the unnatural cis-cyclopropane isomer of Belactosin A: synthesis, biological activity, and mode of action” (J Med Chem, 2013):
Calls of active or inactive are those of the source. The rule behind the calls is not given here.

How the values were obtained:
[1] = biological target: T1, Proteasome Macropain subunit MB1 (Homo sapiens, UniProt P28074); assay: Inhibition of chymotrypsin-like activity of human 20S proteasome beta 5 subunit using Suc-LLVY-AMC as substrate after 60 mins by fluorescence assay
T1 sequence (P28074 whole entry): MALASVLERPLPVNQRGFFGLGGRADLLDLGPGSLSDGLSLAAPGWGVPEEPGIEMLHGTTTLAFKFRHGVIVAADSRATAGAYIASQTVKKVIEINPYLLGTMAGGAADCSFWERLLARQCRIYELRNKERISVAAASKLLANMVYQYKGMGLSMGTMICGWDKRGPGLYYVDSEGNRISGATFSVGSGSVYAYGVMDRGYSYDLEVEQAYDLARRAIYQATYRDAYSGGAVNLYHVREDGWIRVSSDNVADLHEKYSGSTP

HCT-116 [2] = assay: Induction of apoptosis in human HCT116 cells assessed as induction of PARP cleavage by Western blotting analysis; type: functional, cell-based
Summary of the method: (§1)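 Cell extracts were immunoblotted for p53, read as a cellular marker of proteasome blockade, and for cleaved PARP, read as an apoptosis marker.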

HCT-116 [3] = assay: Inhibition of proteasome in human HCT116 cells assessed as accumulation of p53 by Western blotting analysis; type: cell-based; summary of the method: as §1
HCT-116 [4] = assay: Cell cycle arrest in human HCT116 cells assessed as accumulation at G2/M phase after 24 hrs by propidium iodide staining-based flow cytometric analysis; type: functional
HCT-116 [5] = assay: Cytotoxicity against human HCT116 cells after 72 hrs by CCK-8 assay; type: functional, cell-based; conditions: HCT-116, 72 h
[6] = biological target: T2, Proteasome Macropain subunit MB1 (Homo sapiens) (UniProt P28074); assay: Irreversible inhibition of chymotrypsin-like activity of human 20S proteasome beta 5 subunit using Suc-LLVY-AMC as substrate incubated for 12 hrs prior to substrate addition followed by compound wash out measured after 1 hr by dialysis method
T2 sequence (whole entry): T1 sequence (P28074 whole entry)

[7] = Half life in TEAA buffer at pH 7.4 by HPLC analysis; type: physicochemical
Summary of the method: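 Compound incubated in 0.1 M triethylammonium acetate (TEAA) buffer, pH 7.4, at 37 °C. The time course was recorded by HPLC, and the half-life (t1/2) was determined from that time course.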

[8] = biological target: T3, Proteasome subunit beta type-8 (Homo sapiens) (UniProt P28062); assay: Inhibition of chymotrypsin-like activity of human 20S immunoproteasome beta 5 subunit using […] at 2.5 uM incubated for 5 mins prior to […] measured after 1 hr by ELISA
T3 sequence (whole entry): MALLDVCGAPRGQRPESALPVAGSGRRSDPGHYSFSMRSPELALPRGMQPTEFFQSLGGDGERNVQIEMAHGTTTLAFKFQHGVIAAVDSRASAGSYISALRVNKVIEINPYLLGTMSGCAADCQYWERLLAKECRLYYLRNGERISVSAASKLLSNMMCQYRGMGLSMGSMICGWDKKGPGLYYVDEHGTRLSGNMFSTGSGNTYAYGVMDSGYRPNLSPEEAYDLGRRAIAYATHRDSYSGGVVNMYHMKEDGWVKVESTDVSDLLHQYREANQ

[9] = biological target: T2, Proteasome Macropain subunit MB1 (Homo sapiens); conditions: 2.5 uM
[10] = biological target: T2, Proteasome Macropain subunit MB1 (Homo sapiens); assay: Reversible inhibition of chymotrypsin-like activity of human 20S proteasome beta 5 subunit using Suc-LLVY-AMC as substrate incubated for 12 hrs prior to substrate addition followed by compound wash out measured after 1 hr by dialysis method
[11] = biological target: T3, Proteasome subunit beta type-8 (Homo sapiens); assay: Inhibition of chymotrypsin-like activity of human 20S immunoproteasome beta 5 subunit using […] at 0.3 uM incubated for 5 mins prior to […] measured after 1 hr by ELISA
[12] = biological target: T2, Proteasome Macropain subunit MB1 (Homo sapiens); assay: Inhibition of chymotrypsin-like activity of human constitutive 20S proteasome beta 5 subunit using […] at 0.3 uM incubated for 5 mins prior to […] measured after 1 hr by ELISA

CC[C@H](C)[C@@H]1C(=O)O[C@H]1C(=O)N[C@H]1C[C@H]1C[C@@H](Cc1cccc2ccccc12)NC(=O)[C@H](C)NC(=O)OCc1ccccc1
IC50 [1]: 130 nM

C=C[C@H](C[C@@H]1C[C@@H]1NC(=O)[C@@H]1OC(=O)[C@H]1[C@@H](C)CC)NC(=O)C(C)(C)C
IC50 [1]: 210 nM

C=C[C@H](C[C@@H]1C[C@@H]1NC(=O)[C@@H]1OC(=O)[C@H]1[C@@H](C)CC)NC(=O)[C@@H](C)NC(=O)OCc1ccccc1
IC50 [1]: 57 nM

C=C[C@H](C[C@@H]1C[C@@H]1NC(=O)[C@@H]1OC(=O)[C@H]1[C@@H](C)CC)NC(=O)[C@H](Cc1ccccc1)NC(=O)OCc1ccccc1
Activity (HCT-116 [2]): Active
p53 accumulation (active/inactive) (HCT-116 [3]): Active
Activity (HCT-116 [4]): Active
IC50 (HCT-116 [5]): 4160 nM
IC50 [1]: 30 nM

C=C[C@H](C[C@@H]1C[C@@H]1NC(=O)[C@@H]1OC(=O)[C@H]1[C@@H](C)CC)NC(=O)CNC(=O)OCc1ccccc1
IC50 [1]: 41 nM

CC(C)C[C@H](NC(=O)[C@H](CCc1ccccc1)NC(=O)CN1CCOCC1)C(=O)N[C@@H](Cc1ccccc1)C(=O)N[C@@H](CC(C)C)C(=O)[C@@]1(C)CO1
inhibition [6]: Active

CC[C@H](C)[C@@H]1C(=O)O[C@H]1C(=O)N[C@H]1C[C@H]1C[C@@H](Cc1ccc2ccccc2c1)NC(=O)[C@H](C)NC(=O)OCc1ccccc1
IC50 [1]: 200 nM

CC[C@H](C)[C@@H]1C(=O)O[C@H]1C(=O)N[C@H]1C[C@H]1C[C@@H](CCc1ccccc1)NC(=O)[C@H](C)N
half-life [7]: 600 min

CC(=O)N[C@@H](CSC(=O)[C@]1([C@@H](O)C(C)C)NC(=O)[C@H](C)[C@@H]1O)C(=O)O
inhibition [8]: Active
inhibition [9]: Active

CC[C@H](C)[C@@H]1C(=O)O[C@H]1C(=O)N[C@H]1C[C@H]1C[C@@H](CCc1ccccc1)NC(=O)c1ccc2ccccc2c1
IC50 [1]: 33 nM

C=C[C@H](C[C@@H]1C[C@@H]1NC(=O)[C@@H]1OC(=O)[C@H]1[C@@H](C)CC)NC(=O)c1ccc2ccccc2c1
Activity (HCT-116 [2]): Active
p53 accumulation (active/inactive) (HCT-116 [3]): Active
Activity (HCT-116 [4]): Active
IC50 (HCT-116 [5]): 11200 nM
IC50 [1]: 60 nM

CC[C@H](C)[C@@H]1C(=O)O[C@H]1C(=O)N[C@H]1C[C@H]1C[C@@H](Cc1ccccc1)NC(=O)[C@H](C)NC(=O)OCc1ccccc1
IC50 [1]: 14 nM

C=C[C@H](C[C@@H]1C[C@@H]1NC(=O)[C@@H]1OC(=O)[C@H]1[C@@H](C)CC)NC(=O)[C@H](Cc1c[nH]c2ccccc12)NC(=O)OCc1ccccc1
IC50 [1]: 28 nM

C=C[C@H](C[C@@H]1C[C@@H]1NC(=O)[C@@H]1OC(=O)[C@H]1[C@@H](C)CC)NC(=O)[C@H](CC(C)C)NC(=O)OCc1ccccc1
IC50 [1]: 47 nM

CC[C@H](C[C@@H]1C[C@@H]1NC(=O)[C@@H]1OC(=O)[C@H]1[C@@H](C)CC)NC(=O)[C@H](C)NC(=O)OCc1ccccc1
IC50 [1]: 38 nM

CC[C@H](C)[C@@H]1C(=O)O[C@H]1C(=O)N[C@H]1C[C@H]1C[C@@H](CCc1ccc2ccccc2c1)NC(=O)[C@H](C)NC(=O)OCc1ccccc1
IC50 [1]: 29 nM

C=C[C@H](C[C@@H]1C[C@@H]1NC(=O)[C@@H]1OC(=O)[C@H]1[C@@H](C)CC)NC(=O)[C@H](C)N
IC50 [1]: 300 nM

C=C[C@H](C[C@@H]1C[C@@H]1NC(=O)[C@@H]1OC(=O)[C@H]1[C@@H](C)CC)NC(=O)C(C)C
IC50 [1]: 230 nM

C=C[C@H](C[C@@H]1C[C@@H]1NC(=O)[C@@H]1OC(=O)[C@H]1[C@@H](C)CC)NC(=O)[C@H](C)NC(=O)c1ccccc1
IC50 [1]: 79 nM

C=C[C@H](C[C@@H]1C[C@@H]1NC(=O)[C@@H]1OC(=O)[C@H]1[C@@H](C)CC)NC(=O)[C@H](C)NC(=O)OC(C)(C)C
IC50 [1]: 77 nM

CC[C@H](C)[C@@H]1C(=O)O[C@H]1C(=O)N[C@H]1C[C@H]1C[C@@H](CCc1cccc2ccccc12)NC(=O)[C@H](C)NC(=O)OCc1ccccc1
IC50 [1]: 63 nM

C=C[C@H](C[C@@H]1C[C@@H]1NC(=O)[C@@H]1OC(=O)[C@H]1[C@@H](C)CC)NC(=O)[C@H](C)NC(=O)c1ccc2ccccc2c1
Activity (HCT-116 [2]): Active
p53 accumulation (active/inactive) (HCT-116 [3]): Active
Activity (HCT-116 [4]): Active
IC50 (HCT-116 [5]): 2610 nM
IC50 [1]: 25 nM

C=C[C@H](C[C@@H]1C[C@@H]1NC(=O)[C@@H]1OC(=O)[C@H]1[C@@H](C)CC)NC(=O)[C@H](C)NC(C)=O
IC50 [1]: 230 nM

CC[C@H](C)[C@@H]1C(=O)O[C@H]1C(=O)N[C@H]1C[C@H]1C[C@@H](CCCc1ccccc1)NC(=O)[C@H](C)NC(=O)OCc1ccccc1
IC50 [1]: 35 nM

CC[C@H](C)[C@@H]1C(=O)O[C@H]1C(=O)N[C@H]1C[C@H]1C[C@@H](CCc1ccccc1)NC(=O)[C@H](C)NC(=O)OCc1ccccc1
inhibition [10]: Active
Activity (HCT-116 [2]): Active
p53 accumulation (active/inactive) (HCT-116 [3]): Active
Activity (HCT-116 [4]): Active
IC50 (HCT-116 [5]): 1820 nM
inhibition [11]: Active
inhibition [12]: Active
IC50 [1]: 5.7 nM

CC(C)C[C@H](NC(=O)[C@H](Cc1ccccc1)NC(=O)c1cnccn1)B(O)O [BORTEZOMIB]
inhibition [10]: Active
Activity (HCT-116 [2]): Active
p53 accumulation (active/inactive) (HCT-116 [3]): Active
Activity (HCT-116 [4]): Active
IC50 (HCT-116 [5]): 10 nM

C[C@@]12OC(=O)[C@]1([C@@H](O)[C@@H]1C=CCCC1)NC(=O)[C@@H]2CCCl [MARIZOMIB]
half-life [7]: 56 min

CC(C)[C@H](O)[C@@]12NC(=O)[C@H](C)[C@@H]1OC2=O [OMURALIDE]
half-life [7]: 13 min

CC[C@H](C)[C@@H]1C(=O)O[C@H]1C(=O)N[C@H]1C[C@H]1C[C@H](NC(=O)[C@H](C)NC(=O)OCc1ccccc1)c1ccccc1
IC50 [1]: 90 nM

C=C[C@H](C[C@@H]1C[C@@H]1NC(=O)[C@@H]1OC(=O)[C@H]1[C@@H](C)CC)NC(=O)c1ccccc1
IC50 [1]: 130 nM

C=C[C@H](C[C@@H]1C[C@@H]1NC(=O)[C@@H]1OC(=O)[C@H]1[C@@H](C)CC)NC(=O)[C@H](C)NC(=O)OCc1ccccc1
Activity (HCT-116 [4]): Active
IC50 (HCT-116 [5]): 910 nM
IC50 [1]: 49 nM

CC[C@H](C)[C@@H]1C(=O)O[C@H]1C(=O)N[C@H]1C[C@H]1C[C@H](NC(=O)[C@H](C)N)C(=O)O [BELACTOSIN A]
inhibition [11]: Active
inhibition [12]: Active
IC50 [1]: 1440 nM

COc1ccc(C[C@H](NC(=O)[C@H](C)NC(=O)CN2CCOCC2)C(=O)N[C@@H](Cc2ccccc2)C(=O)[C@]2(C)CO2)cc1
inhibition [11]: Active
inhibition [12]: Active

CC[C@H](C)[C@@H]1C(=O)O[C@H]1C(=O)N[C@H]1C[C@H]1C[C@@H](CCc1ccccc1)NC(=O)[C@H](C)NC(=O)c1ccc2ccccc2c1
Activity (HCT-116 [2]): Active
p53 accumulation (active/inactive) (HCT-116 [3]): Active
Activity (HCT-116 [4]): Active
IC50 (HCT-116 [5]): 790 nM
IC50 [1]: 10 nM
